Measurements as given in the EternaBench riboswitch data.

System: MS2 coat protein
Assay: apparent Kd, MS2 coat protein; higher = weaker binding; RNA-MaP array; FMN 200 µM where present
In short: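 The apparent Kd is reported as the median of filtered per-cluster binding-curve fits. To get these curves, designs transcribed by stalled E. coli RNA polymerase on Illumina sequencing-chip clusters were titrated with SNAP-549-labelled MS2 coat protein from 0.7 or 1.5 nM, doubling to 3 µM. Titrations were run without and then with constant ligand in 100 mM Tris-HCl pH 7.5, 80 mM KCl, 4 mM MgCl2, BSA, DTT, yeast tRNA and Tween-20, and green signal was normalised to red-channel RNA signal and control-cluster median Fmax.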

[1] = designed as: OFF switch for flavin mononucleotide, no ligand
[2] = ligand present: flavin mononucleotide, designed as: OFF switch for flavin mononucleotide
[3] = designed as: ON switch for flavin mononucleotide, no ligand
[4] = ligand present: flavin mononucleotide, designed as: ON switch for flavin mononucleotide

Sequence	apparent Kd [1] [nM]	apparent Kd [2] [nM]	apparent Kd [3] [nM]	apparent Kd [4] [nM]
AGGAGAAAUGUAGGAUAUGGGCAUAUAUAUGGGCAAAGCGCAUAUAUAUGCCCAGAAGGACAUGAGGAUCACCCAUGUUUCCCU	12.5	13.6	–	–
UACAUCGGAGGAUAUACAUGAGGAUCACCCAUGUGAGUGUAAGGGAGCGUAAGCGGGUGUAGAAGGCCGUCUUU	58.3	49.5	–	–
CGCUACUGCCAGAAGGACAUGAGGAUCACCCAUGUAGGAUAUGGGUGUCGAGGACCAGUGUAGAGAAACUACGCUACAGUAGCG	–	–	958	57.6
GUAAUUAAUGUAGGAUAUGCAAGGCGAACCUAAGCAGAAGGACAUGAGGAUCACCCAUGUAUUGCGGUCUGCGUUCAGAUCGCU	19.5	49.5	–	–
UAGCGCUGUCGAGAGGAUAUGCGGUGAUGGACAUGAGGAUCACCCAUGUUAGCGAUAGCAUUACGGUAGAAGGCUCUACAGCUGU	–	–	245	36
GUUGCAAAUGAGAAGGCGAUCAUGAAACAUGAUCGAGGAUAUCAUGUUUACAUGAGGAUCACCCAUGUAUGGGUAUAUUGCAGC	–	–	402	22.2
CCAUUCAGAGGAUAUGCGCAUAGAUAAGACUUUUUUUUUUAACAUGAGGAUCACCCAUGUAGAAGGCUGUAACC	23.2	23.1	–	–
UCAUUGGUAGUGAGGAUAUCGGUGUGAUGGAAUGACGAGAAGGCACAUGAGGAUCACCCAUGUAAGAUUGGGCU	314	436	–	–
UCAUACAUGACAUGACAUGACAUGAGGAUCACCCAUGUUUACAAGGAUAUGUUGAUGAAACAUCAACAGAAGGUGUAUUGGACU	51.8	172	–	–
CUACCUUAUGAGAAGGCGAUCAUGAAACAUGAUCGAGGAUAUCAUGUAAACAUGAGGAUCACCCAUGUAUGGGUAUUAUGGUAG	–	–	331	40.4
UGCAAAAUUGCAACAUGAGGAUCACCCAUGUCUGGGUUGGCCAAGGAUAUGCUUCUAAUCCUAGUGCAGAAGGUGGAAACUCAU	–	–	201	530
UGAUCCGUGUAGGAUAUCUGUUGGCCGCCGACUGGAGAAGGGCACACAUGAGGAUCACCCAUGUGUGGGCAUAA	17.8	19.6	–	–
UAUAAGAACGAAGGAUAUGGUUACAUGAGGAUCACCCAUGUAUGUAUAUUGAUCUAGUAUUAUAACCAGAAGGUCGAGAGUAUA	16.1	27.1	–	–
AACAUGAGGAUCACCCAUGUACGCUGUAAUUACUCGCGUUGGCAGGAUAUGGGUUGGCUUCCGUCCCAGAAGGGUCAAGAUAAA	–	–	253	105
GUCCUCAGCGAGGAUAUCGGGCGGGUUUUUGUUUGAGAAGGCGUGACAUGAGGAUCACCCAUGUGGCGCGUGGG	51.2	82.3	–	–
CAGUACUGAGGAUAUACAUGAGGAUCACCCAUGUGUUGCAGCUAGGAAACUAGCAAAAGUAGAAGGCAGUACUG	10.7	21	–	–
GAAAACAGAGGAUAUACAUGAUUAUGACGAAAGUCAUAAAAACAUGAGGAUCACCCAUGUAGAAGGCUGAAGAA	185	201	–	–
AAACGUAGAGGAUAUACAUAAGUAUUACGAAAGUAAUACAAACAUGAGGAUCACCCAUGUAGAAGGCUACGAAA	25.4	35.3	–	–
CAGUACUGAGGAUAUACAUGAGGAUCACCCAUGUGUUCCAGCUAGGAAACUGGCAAAAGUAGAAGGCAGUACUG	22.8	320	–	–
AAAACUGGAGGAUAUACAUGAGGAUCACCCAUGUGUGGGUAGGCUGUGUCGGCGUCAGGUAGAAGGCCACAAAA	92.3	136	–	–
GGUACCAUCACAGGAUAUGCUUUCCGUUGGGAAGCAGAAGGGUGUAACAUGAGGAUCACCCAUGUGGUGCCCGGGCGUGAGCCC	–	–	135	15.6

Sequence	apparent Kd [1] [nM]	apparent Kd [2] [nM]	apparent Kd [3] [nM]	apparent Kd [4] [nM]
AAAAGACAUGAGGAUCACCCAUGUCAGGAUAUCUAUAUUCAAGGGUCGGAGGGAAUACAGAGAAGGGAUGAGGG	21.8	24.8	–	–
GUGCGGAACCUAGGAUAUCCGACAUGGACAGGUGGUAAGUCUCCCACAUGAGGAUCACCCAUGUAGGAGAAGGAGGAUCACGGG	6.84	7.39	–	–
CGUCCACAUGAGGAUCACCCAUGUCAGGAUAUACAAAUGCCAGGUCGCGGGCCAGGCGGUAGAAGGGACGUGGC	23.1	18.6	–	–
UUAAAUCAUGUAGGAUAUGCAUGGCGAAGCUACGCAGAAGGACAUGAGGAUCACCCAUGUUCAAGCGUCUGAGUACAGAUGCAA	20.9	102	–	–
AACCGCGAUCGGCCUGGCACGUCGAGAAGGGUACGUGACCUGCUUUACAUGAGGAUCACCCAUGUACAGGAUAUCGAAUAGCCG	6.2	6.68	–	–
UAGUUAUUCACAGGAUAUCGCCUCUUAUUACAUGAGGAUCACCCAUGUUUAUUUUGUUACAUGUUCGAGAAGGGUGUAGCCGUU	345	375	–	–
AGUGCGUAUGUGAGGAUAUGCUGGUCCUUGGAUCAGCAGAAGGCACAUGAGGAUCACCCAUGUGGUGUCGUACC	209	36.4	–	–
CUGGUUGUCGUAGGAUAUGUAGGAUAUUCCUACAUGAGGAUCACCCAUGUUCGCAUGGAAGAAGGACAGAAGGACGAUGACCAU	–	–	1020	9.16
AAAUGCCUGUCGAUGCUCGACAUGAGGAUCACCCAUGUAUAGCAGGAUAUGCAGAACUGACUCGUGCAGAAGGGCUAUACCUAA	38.2	315	–	–
CCGAAUAUGCAGGAUAUCUUAUCGGAAACGAUAAGAGAAGGGUAAACAUGAGGAUCACCCAUGUUCCUUAACGG	20.3	21	–	–
GCAGCACAGUAUUACAUGAGGAUCACCCAUGUCGAUUGAGAUGAGGAUAUGCAUCGAAUGAAGUUGCAGAAGGCAUUGUGCUGC	–	–	10.9	5.94
UCAUUUAAUACAGGAUAUGUUAGUAUACAGUAGAUUGGUUAUAACAUAAUAACAGAAGGGUAGAACAUGAGGAUCACCCAUGUA	–	–	86	64.6
UUUUAACAUGAGGAUCACCCAUGUGAGGAUAUCGAAAUUUAUAUUAAUAUUUAUAAAUCGAGAAGGCACAUUUU	135	124	–	–
CAUAAGAUAGGAUAUACAGGCCCGUCUUUAUAUUGAUCCCGACAUGAGGAUCACCCAUGUAGAAGGAUCAUAUG	13.7	15.2	–	–
CCCGUGUUAGGAUAUACGGCACACCCACCAGCGGGUGUAUAGUAGAAGGAACAUGAGGAUCACCCAUGUAUAAC	34.9	51.4	–	–
AAUAUGAGCUGGUAUAAACCCGAAACAUGAGGAUCACCCAUGUAGGAUAUCAGCACGAUAAGUGCUGAGAAGGACAUCCAGCUC	14.5	14.5	–	–
GGUACUCAAAGAGUACCAAUACGAACAUGAGGAUCACCCAUGUAGGAUAUGCUACUCAAAGAGCAGCAGAAGGACAUGUGCCUA	17.7	125	–	–
GGGUACAUGGGAGGAUAUCCUCAUGAGACAUGAGGAUCACCCAUGUAUUAUAAGCCGAAAGGCAAGGAGAAGGCCCAUGUACCG	–	–	30.2	17
CUCUUACAUGAGGAUCACCCAUGUGUUGUCGUGGGAGGAUAUCCUGGUUCGGUGGCGUUGGGAGAAGGCCUAUGUC	–	–	722	242
ACUACUUACUAGGAUAUCAGAGUCGAAAGACUCUGAGAAGGAGUAACAUGAGGAUCACCCAUGUGUCCUAUAGU	17.9	29.4	–	–
AGCUGUGGCCGAGGAUAUCUAAAUUCUCAAAACGAAAUAUAAUCGAACAUGAGGAUCACCCAUGUAGAGAAGGCGGUCUCAGCA	39	298	–	–
